GC-B act – GC-B (human) receptor activation; HEK293-GC-B cells, CNP EC30, cGMP TR-FRET; 0% at EC30 CNP, 100% saturating CNP; activation, % at 10 µM; 370,000 compounds, 0.11% hits; AID 1920062;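 active = activation at 10 µM reaching about 35% in either raw or pattern-adjusted values, limit read from the data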
Target sequence (P20594 whole entry, looked up): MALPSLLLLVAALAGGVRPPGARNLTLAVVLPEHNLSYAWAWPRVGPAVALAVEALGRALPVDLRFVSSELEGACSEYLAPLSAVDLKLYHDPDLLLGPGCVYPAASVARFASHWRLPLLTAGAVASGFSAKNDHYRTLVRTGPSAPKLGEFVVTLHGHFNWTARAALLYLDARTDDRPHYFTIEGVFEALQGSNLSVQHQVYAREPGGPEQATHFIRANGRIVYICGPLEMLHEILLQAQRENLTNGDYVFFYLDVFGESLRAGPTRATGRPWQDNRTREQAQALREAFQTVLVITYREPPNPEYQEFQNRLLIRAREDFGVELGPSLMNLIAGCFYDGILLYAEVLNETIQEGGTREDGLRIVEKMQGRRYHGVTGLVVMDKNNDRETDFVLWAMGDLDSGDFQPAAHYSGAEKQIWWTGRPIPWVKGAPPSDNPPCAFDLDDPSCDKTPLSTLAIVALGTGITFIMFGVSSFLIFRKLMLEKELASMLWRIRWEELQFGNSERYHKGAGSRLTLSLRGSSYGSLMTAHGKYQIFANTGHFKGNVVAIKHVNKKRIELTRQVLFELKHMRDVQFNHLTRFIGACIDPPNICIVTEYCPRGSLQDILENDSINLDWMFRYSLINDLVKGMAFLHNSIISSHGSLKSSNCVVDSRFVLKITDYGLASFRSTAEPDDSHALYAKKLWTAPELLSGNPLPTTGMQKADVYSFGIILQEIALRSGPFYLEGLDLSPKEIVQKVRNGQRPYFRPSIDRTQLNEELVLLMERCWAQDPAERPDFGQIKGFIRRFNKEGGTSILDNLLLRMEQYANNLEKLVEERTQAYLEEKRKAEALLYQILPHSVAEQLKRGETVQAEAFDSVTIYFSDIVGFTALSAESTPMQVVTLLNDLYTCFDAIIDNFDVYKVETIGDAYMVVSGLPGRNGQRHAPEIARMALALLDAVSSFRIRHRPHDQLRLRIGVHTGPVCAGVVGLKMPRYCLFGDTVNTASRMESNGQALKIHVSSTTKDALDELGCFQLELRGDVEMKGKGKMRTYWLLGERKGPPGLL
aDG glyco up – alpha-DG glycosylation activation; Pro5-aDG cells, alpha-DG glycosylation AlphaScreen (IIH6); 0% Pro5, 100% B10-LARGE cell signal; activation, % at 10 µM; 360,000 compounds, 0.22% hits; AID 624168;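 active = activation of at least 8% versus controls, or a plate z-score of at least 8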;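 also: Pro5 are CHO cells carrying HIG-tagged alpha-DG that lacks glycosylation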
NPR1 activator – GC-A (human) enzyme activation | AID 1671463 | activation, % at 10 µM | 370,000 compounds, 0.14% hits | HEK293 GC-A cells, cGMP TR-FRET, EC30 ANP; 0% at EC30 ANP, 100% saturating ANP; in the data active = activation above about 40%
GASC-1 inh – inhibitors of human GASC-1 (JMJD2C) demethylase; Q9H3R0; GST-JMJD2C(1-420) H3K9me3 demethylation, DELFIA europium; inhibition, % at 2.35 µM; 330,000 compounds, 0.069% hits;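 active = more than half of a compound's replicate wells show inhibition beyond 50%, single wells judged on their own value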;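 also: signal counts dimethyl H3K9 product captured on neutravidin plate; 0% = median of DMSO wells and 100% = 0.3 times that DMSO median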
Hep lipid drop – hepatic lipid droplet formation modulation | AML12 mouse hepatocytes, oleate lipid droplets, BODIPY imaging | inhibition, % at 6.5 µM | 240,000 compounds, 0.4% hits | AID 1656;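 active = lipid droplet intensity inhibited by at least 50%, with more than 500 cells counted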
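Technique: fluorescence imaging, 20x objective, two fields per well / Assay system: AML12 hepatocytes (mouse) / Measure: % inhibition of lipid droplet signal / Doses: 6.5 µM single-point dosing / Incubation: overnight exposure / Reagent: 100 µM oleic acid challenge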
NR3A LBD binder – NR3A (human) ligand-binding domain modulation; NR3A LBD differential scanning fluorimetry, Tm shift; 0% = protein alone, 100% = glycine-bound protein; Tm shift relative to glycine control, % at 25 µM; 340,000 compounds, 2.5% hits; AID 1259313;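 active = melting temperature shift of at least 10% of the positive control shift, at one fixed dose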
Active calls of the source: *; / = not tested or not shown. Most compounds without a hit are left out; they make up all but 3% or so of the library.

SMILES	GC-B act	aDG glyco up	NPR1 activator	GASC-1 inh	Hep lipid drop	NR3A LBD binder
CCC(=O)N1CCc2cc(Br)cc(S(=O)(=O)CC(=O)OC)c21	/	0	/	99*	/	14*
COc1ccc(-n2c(N)c(C(=O)NCC3CCCO3)c3nc4ccccc4nc32)c(OC)c1 (stereo unspecified)	40*	0	40*	24	/	-17
COc1cc(/C=C2/C(=O)N(c3cccc(Br)c3)N=C2C)cc(OC)c1O	-9	0	1	1	5	15*
COc1ccc2c(c1)c(CC(=O)Nc1cccc(S(N)(=O)=O)c1)c(C)n2C(=O)c1ccc(Cl)cc1	-4	0	-3	-4	7	23*
O=C(Nc1ccc(OC(F)(F)F)cc1)Nc1c(-c2ccccc2)nc2ncccn12	3	/	2	/	/	/
COc1ccc(-c2nn(-c3ccccc3)cc2/C=C2/SC(=S)N(CCC(=O)O)C2=O)cc1	-2	0	5	6	9	4
COc1cc(NC(=O)N[C@@H](Cc2ccccc2)C(=O)O)cc(OC)c1	-1	0	-2	3	29	1
S=C(NCCc1ccccc1)Nc1cnc2ccccc2c1	0	0	0	4	2	14*
O=C(COC(=O)CCCSc1nc2ccccc2[nH]1)Nc1ccc(Cl)cc1	-9	0	1	-7	10	16*
O=C(Nc1ccc(-c2nc3ccccc3o2)cc1)c1ccc2c(c1)OCO2	-12	0	-7	-9	2	25*
O=C(N/N=C/c1ccc2c(c1)OCO2)c1sc2cccc(Cl)c2c1Cl	-6	0	-2	-11	4	24*
CCOc1ccc(C(=O)Nc2ccc(NC(=O)c3cccs3)cc2)cc1[N+](=O)[O-]	-12	0	-4	-7	-42	28*
COC(=O)c1ccc(NC(=S)NC2CCCCC2)cc1	5	0	7	1	/	-13
Oc1ccc(/C=N/Nc2ccccc2)cc1	2	0	3	-10	5	-1
O=C(N/N=C/c1cc2c(cc1Br)OCO2)c1c[nH]c2ccccc12	6	0	-11	47	1	15*
Cc1ccc(C(=O)C2=C(O)C(=O)N(c3ncccn3)C2c2ccc(Cl)cc2)o1 (stereo unspecified)	0	0	5	17	-7	13*
N#Cc1c(NC(=O)CCN2C(=O)c3ccccc3C2=O)oc(-c2ccccc2)c1-c1ccccc1	0	0	-4	8	/	-2
Cc1ccccc1C(=O)Nc1ccc(C(=O)N/N=C/c2ccc(F)cc2)cc1	0	0	-2	7	2	26*
Cc1ccc(C)c(SCC(=O)Nc2cccc(S(=O)(=O)NC3=NCCCCC3)c2)c1	3	0	2	-2	3	-2
Cc1ccc(-n2nc3c(=O)n(C(C)C(=O)NCCCc4ccccc4)nc(C)c3c2C)cc1 (stereo unspecified)	3	2	2	-6	43	-3
C=CCn1c(COc2ccc(C)cc2)nnc1SCC(=O)Nc1cc(Cl)cc(Cl)c1	-8	/	-5	/	/	/
OCCN(CCCn1c(C(F)(F)F)nc2ccccc21)c1nc(CN2CCCCC2)cs1	2	0	-3	2	-15	1
O=C(Nc1ccc(-c2csc(Nc3cccc(C(F)(F)F)c3)n2)cc1)c1ccccc1	-7	0	-4	/	11	25*
CCN(CC)S(=O)(=O)c1ccc(C(=O)NCCOC(=O)c2ccc(F)cc2F)cc1	1	0	0	-7	-33	19*
O=C1C(=O)c2ccccc2C(O)=C1CCCCl	/	3.8*	/	-9	-9	-1
SMILES	GC-B act	aDG glyco up	NPR1 activator	GASC-1 inh	Hep lipid drop	NR3A LBD binder
N#CC1CC(c2ccc([N+](=O)[O-])cc2)=NN1c1ccc([N+](=O)[O-])cc1 (stereo unspecified)	-1	0	0	-4	3	20*
S=C(NCCC(c1ccccc1)c1ccccc1)Nc1ccccc1Cl	1	0	0	-3	/	-3
Cc1ccc(N=C2SC(C(=O)Nc3ccc(OC(F)(F)F)cc3)C(N)=C2C(=O)Nc2c(C)cc(C)cc2C)cc1 (stereo unspecified)	4	0	5	8	15	35*
O=C(CCCc1c[nH]c2ccccc12)Nc1ccc2ccccc2c1	6	0	-1	0	-2	24*
C[C@@H]1CN([C@H](C)CO)C(=O)c2cc(Br)cnc2O[C@@H]1CN(C)C(=O)Cc1ccccc1	0	0	2	/	/	/
Cc1c(Cl)c([N+](=O)[O-])nn1CCCC(=O)Nc1cccc(O)c1	0	0	0	27	-4	12*
COc1ccc(-c2csc(NC(=O)Nc3ccccc3)n2)cc1	5	0	4	-7	/	26*
O=[N+]([O-])c1ccc2[nH]c(O)c(N=NC(=S)NCC3CCCO3)c2c1 (stereo unspecified)	5	0	8	-2	14	27*
CC(C)(CC(=O)c1ccccc1)CC(=O)c1ccccc1	-2	0	-5	/	/	3
C/C(=N\N=C(/N)SC1CC(=O)N(c2ccc(Br)cc2)C1=O)c1cccs1 (stereo unspecified)	/	0	/	3	/	12*
COc1ccc(CNC(=O)C2Cc3c(-c4ccc5c(c4)OCO5)ccnc3O2)cc1OC (stereo unspecified)	1	0	10	/	/	/
CSc1nc(N)nc(SCC(=O)c2ccc(C)cc2)c1C#N	-2	0	-8	14	/	20*
O=S(=O)(c1ccc(Cl)s1)N1CCC(c2cn3ccccc3n2)CC1	-6	/	-4	/	/	/
COc1ccc(C2SCCN2C(=S)Nc2cccc(Cl)c2)cc1 (stereo unspecified)	-6	0	-24	151	-4	16*
O=C(NC1=C(Nc2ccc(Cl)cc2)C(=O)c2ccccc2C1=O)c1ccccc1	-3	5	-5	4	2	-3
Cc1ccc(-c2csc(N(CCO)CCCn3c(C(F)(F)F)nc4cc(C(F)(F)F)ccc43)n2)cc1	2	0	-1	-1	-12	19*
OC1(Cc2ccccc2)CCN(c2ncnc3sccc23)CC1	-10	/	0	/	/	/
CS(=O)(=O)Nc1ccc2c(c1)[C@H]1C[C@H](CC(=O)NCc3ccccc3)O[C@H](CO)[C@H]1O2	-1	0	2	/	/	/
COC(=O)C1=C(C)N(Cc2ccc(C(F)(F)F)cc2)C(=NCc2ccc(C(F)(F)F)cc2)NC1c1cccc(C(F)(F)F)c1 (stereo unspecified)	2	/	-5	/	/	/
CCOC(=O)Nc1ccc2c(CN(C)Cc3ccc(F)cc3)cc(=O)oc2c1	-2	0	4	1	-5	14*
S=C(c1ccccc1)N1CCCc2ccccc21	7	0	-4	-2	24	11*
CCOc1ccccc1OCCCC(=O)N1CCN(S(=O)(=O)c2ccccc2C#N)CC1	-8	0	-1	/	/	/
